Key:
[1] = test system: Mus musculus; experiment: Toxicity in mouse assessed as suppression of locomotion at 10 mg/kg, ip measured for 5 mins; format: organism-based; settings: in vivo
[2] = molecular target: T1, Alpha-1 adrenergic receptor (Mus musculus, UniProt P97714+P97717+P97718); experiment: Displacement of [3H]prazosin from alpha1 adrenoceptor in C57BL/6 mouse hippocampal homogenates after 40 mins by liquid scintillation counting method
T1 sequence (P97714 whole entry): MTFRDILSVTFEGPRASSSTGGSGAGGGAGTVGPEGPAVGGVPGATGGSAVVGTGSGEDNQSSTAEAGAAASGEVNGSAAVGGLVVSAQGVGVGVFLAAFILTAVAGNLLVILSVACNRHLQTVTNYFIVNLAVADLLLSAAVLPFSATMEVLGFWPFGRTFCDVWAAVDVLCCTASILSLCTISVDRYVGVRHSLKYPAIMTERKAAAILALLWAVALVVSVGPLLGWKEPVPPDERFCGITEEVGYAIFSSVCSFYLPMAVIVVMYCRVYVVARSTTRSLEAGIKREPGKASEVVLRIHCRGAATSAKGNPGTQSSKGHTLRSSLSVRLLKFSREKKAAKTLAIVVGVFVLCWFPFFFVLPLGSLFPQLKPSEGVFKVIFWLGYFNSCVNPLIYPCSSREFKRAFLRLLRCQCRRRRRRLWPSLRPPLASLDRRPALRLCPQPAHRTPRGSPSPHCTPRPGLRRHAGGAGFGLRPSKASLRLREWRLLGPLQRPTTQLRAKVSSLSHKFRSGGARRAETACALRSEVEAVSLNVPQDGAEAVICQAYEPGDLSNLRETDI
T1 sequence (P97717 whole entry): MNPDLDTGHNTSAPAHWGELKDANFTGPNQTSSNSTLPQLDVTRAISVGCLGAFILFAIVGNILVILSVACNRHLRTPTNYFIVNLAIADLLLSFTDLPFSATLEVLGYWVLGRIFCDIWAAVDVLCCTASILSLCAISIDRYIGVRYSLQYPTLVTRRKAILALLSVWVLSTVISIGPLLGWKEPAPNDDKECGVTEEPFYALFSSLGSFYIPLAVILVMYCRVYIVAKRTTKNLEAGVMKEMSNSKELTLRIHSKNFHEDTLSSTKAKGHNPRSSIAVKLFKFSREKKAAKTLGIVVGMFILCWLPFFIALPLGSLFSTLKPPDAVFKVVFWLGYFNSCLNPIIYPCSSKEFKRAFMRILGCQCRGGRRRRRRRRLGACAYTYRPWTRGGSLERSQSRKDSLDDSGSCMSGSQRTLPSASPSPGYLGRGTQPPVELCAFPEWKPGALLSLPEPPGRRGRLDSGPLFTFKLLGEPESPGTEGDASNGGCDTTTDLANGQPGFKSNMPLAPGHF
T1 sequence (P97718 whole entry): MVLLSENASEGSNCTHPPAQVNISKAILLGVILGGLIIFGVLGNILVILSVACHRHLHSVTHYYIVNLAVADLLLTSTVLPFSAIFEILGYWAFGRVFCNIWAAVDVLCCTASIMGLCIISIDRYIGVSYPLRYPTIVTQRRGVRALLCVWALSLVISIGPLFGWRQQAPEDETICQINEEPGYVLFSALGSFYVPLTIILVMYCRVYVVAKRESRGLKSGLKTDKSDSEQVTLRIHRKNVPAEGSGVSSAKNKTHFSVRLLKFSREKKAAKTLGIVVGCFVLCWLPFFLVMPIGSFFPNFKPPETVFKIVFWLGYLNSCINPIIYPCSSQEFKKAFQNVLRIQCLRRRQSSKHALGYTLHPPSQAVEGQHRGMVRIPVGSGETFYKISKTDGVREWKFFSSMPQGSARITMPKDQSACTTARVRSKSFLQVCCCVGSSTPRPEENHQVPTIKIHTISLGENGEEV
In short: (§1)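 Mouse hippocampal homogenate incubated with 1.5 nM [³H]prazosin and competing ligand across a concentration series. Bound radioligand was expressed as displacement relative to control. IC₅₀ was obtained from non-linear regression fitting of concentration-effect curves, and curve fits were compared with tamsulosin.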

[3] = test system: Mus musculus; experiment: Anti-depressant-like activity in mouse assessed as time spent immobile at 1 mg/kg, ip administered 60 mins prior to testing measured for 6 mins by tail suspension test (reference value: 186.9 +/- 13.2 secs); format: functional
[4] = test system: Mus musculus; experiment: Anti-depressant-like activity in mouse assessed as time spent immobile at 0.1 mg/kg, ip administered 60 mins prior to testing measured for 6 mins by tail suspension test (reference value: 186.9 +/- 13.2 secs); format: functional
[5] = test system: Mus musculus; experiment: Anti-depressant-like activity in mouse assessed as time spent immobile at 3.2 mg/kg, ip administered 60 mins prior to testing measured for 6 mins by tail suspension test (reference value: 186.9 +/- 13.2 secs); format: functional
[6] = test system: Mus musculus; experiment: Toxicity in mouse assessed as suppression of locomotion at 1 mg/kg, ip measured for 5 mins; format: organism-based; settings: in vivo
[7] = test system: Mus musculus; experiment: Toxicity in mouse assessed as suppression of locomotion at 0.1 mg/kg, ip measured for 5 mins; format: organism-based; settings: in vivo
[8] = molecular target: T2, alpha1 adrenoceptor (Mus musculus, UniProt P97714+P97717+P97718); experiment: Displacement of [3H]prazosin from alpha1 adrenoceptor in C57BL/6 mouse hippocampal homogenates assessed as remaining receptor bound [3H]prazosin levels at 0.01 uM after 40 mins by liquid scintillation counting method relative to control; settings: probe [3H]prazosin, read-out: Activity; in short: as §1
T2 sequence (P97714 whole entry): T1 sequence (P97714 whole entry)
T2 sequence (P97717 whole entry): T1 sequence (P97717 whole entry)
T2 sequence (P97718 whole entry): T1 sequence (P97718 whole entry)

[9] = molecular target: T2, alpha1 adrenoceptor; experiment: Displacement of [3H]prazosin from alpha1 adrenoceptor in C57BL/6 mouse hippocampal homogenates assessed as remaining receptor bound [3H]prazosin levels at 0.001 uM after 40 mins by liquid scintillation counting method relative to control; settings: probe [3H]prazosin, read-out: Activity; in short: as §1
[10] = molecular target: T2, alpha1 adrenoceptor; experiment: Displacement of [3H]prazosin from alpha1 adrenoceptor in C57BL/6 mouse hippocampal homogenates assessed as remaining receptor bound [3H]prazosin levels at 100 uM after 40 mins by liquid scintillation counting method relative to control; settings: probe [3H]prazosin, read-out: Activity; in short: as §1
[11] = molecular target: T2, alpha1 adrenoceptor; experiment: Displacement of [3H]prazosin from alpha1 adrenoceptor in C57BL/6 mouse hippocampal homogenates assessed as remaining receptor bound [3H]prazosin levels at 0.1 uM after 40 mins by liquid scintillation counting method relative to control; settings: probe [3H]prazosin, read-out: Activity; in short: as §1
[12] = test system: Mus musculus; experiment: Toxicity in mouse assessed as mortality at 10 mg/kg, ip measured for 5 mins; format: organism-based; settings: in vivo
In short: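 Mice were given an intraperitoneal injection of the compound, with D-22 dosed over 0.01–10.0 mg/kg and analogues at equivalent doses. Each mouse was placed at once in an infrared beam-break activity chamber. Beam breaks were counted per 5 min period over a four-hour session, and deaths at the 10 mg/kg dose were recorded in the locomotor dose groups.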

[13] = molecular target: T2, alpha1 adrenoceptor; experiment: Displacement of [3H]prazosin from alpha1 adrenoceptor in C57BL/6 mouse hippocampal homogenates assessed as remaining receptor bound [3H]prazosin levels at 10 uM after 40 mins by liquid scintillation counting method relative to control; settings: probe [3H]prazosin, read-out: Activity; in short: as §1
[14] = molecular target: T2, alpha1 adrenoceptor; experiment: Displacement of [3H]prazosin from alpha1 adrenoceptor in C57BL/6 mouse hippocampal homogenates assessed as remaining receptor bound [3H]prazosin levels at 1 uM after 40 mins by liquid scintillation counting method relative to control; settings: probe [3H]prazosin, read-out: Activity; in short: as §1
[15] = molecular target: T2, alpha1 adrenoceptor; experiment: Displacement of [3H]prazosin from alpha1 adrenoceptor in C57BL/6 mouse hippocampal homogenates assessed as remaining receptor bound [3H]prazosin levels at 0.0001 uM after 40 mins by liquid scintillation counting method relative to control; settings: probe [3H]prazosin, read-out: Activity; in short: as §1
[16] = molecular target: T2, alpha1 adrenoceptor; experiment: Displacement of [3H]prazosin from alpha1 adrenoceptor in C57BL/6 mouse hippocampal homogenates assessed as remaining receptor bound [3H]prazosin levels at 30 uM after 40 mins by liquid scintillation counting method relative to control; settings: probe [3H]prazosin, read-out: Activity; in short: as §1
[17] = molecular target: T2, alpha1 adrenoceptor; experiment: Displacement of [3H]prazosin from alpha1 adrenoceptor in C57BL/6 mouse hippocampal homogenates assessed as remaining receptor bound [3H]prazosin levels at 0.03 uM after 40 mins by liquid scintillation counting method relative to control; settings: probe [3H]prazosin, read-out: Activity; in short: as §1
[18] = molecular target: T2, alpha1 adrenoceptor; experiment: Displacement of [3H]prazosin from alpha1 adrenoceptor in C57BL/6 mouse hippocampal homogenates assessed as remaining receptor bound [3H]prazosin levels at 0.003 uM after 40 mins by liquid scintillation counting method relative to control; settings: probe [3H]prazosin, read-out: Activity; in short: as §1
[19] = molecular target: T2, alpha1 adrenoceptor; experiment: Displacement of [3H]prazosin from alpha1 adrenoceptor in C57BL/6 mouse hippocampal homogenates assessed as remaining receptor bound [3H]prazosin levels at 3 uM after 40 mins by liquid scintillation counting method relative to control; settings: probe [3H]prazosin, read-out: Activity; in short: as §1
[20] = molecular target: T2, alpha1 adrenoceptor; experiment: Displacement of [3H]prazosin from alpha1 adrenoceptor in C57BL/6 mouse hippocampal homogenates assessed as remaining receptor bound [3H]prazosin levels at 0.3 uM after 40 mins by liquid scintillation counting method relative to control; settings: probe [3H]prazosin, read-out: Activity; in short: as §1

| Compound | Activity [1] | IC50 [2] [nM] | Time [3] [s] | Time [4] [s] | Time [5] [s] | Activity [6] | Activity [7] | activity at 40 min, 0.01 µM [8] [%] | activity at 40 min, 0.001 µM [9] [%] | activity at 40 min, 100 µM [10] [%] | activity at 40 min, 0.1 µM [11] [%] | Activity [12] | activity at 40 min, 10 µM [13] [%] | activity at 40 min, 1 µM [14] [%] | activity at 40 min, 0.0001 µM [15] [%] | activity at 40 min, 30 µM [16] [%] | activity at 40 min, 0.03 µM [17] [%] | activity at 40 min, 0.003 µM [18] [%] | activity at 40 min, 3 µM [19] [%] | activity at 40 min, 0.3 µM [20] [%] |
| --- | --- | --- | --- | --- | --- | --- | --- | --- | --- | --- | --- | --- | --- | --- | --- | --- | --- | --- | --- | --- |
| CCN1/C(=C/c2ccc3cc(F)ccc3[n+]2CC)C=Cc2ccccc21.[I-] | Toxic | 348 | 198.1 | 185.5 | 113.5 | Non-Toxic | Non-Toxic | – | – | – | – | – | – | – | – | – | – | – | – | – |
| CCN1/C(=C/c2ccc3cc(Cl)ccc3[n+]2CC)C=Cc2ccccc21.[I-] | Toxic | 577 | 189.3 | 189.2 | 140.4 | Non-Toxic | Non-Toxic | – | – | – | – | – | – | – | – | – | – | – | – | – |
| CCN1/C(=C/c2ccc3cc(OC)ccc3[n+]2CC)C=Cc2ccccc21.[I-] | Toxic | – | 135.7 | 167.2 | 203.1 | Non-Toxic | Non-Toxic | 97 | 100 | 1.3 | 81 | Toxic | 1.7 | 23 | – | – | – | – | – | – |
| CCN1/C(=C/c2ccc3cc(Br)ccc3[n+]2CC)C=Cc2ccccc21.[I-] | Toxic | – | 190 | 171.3 | 179 | Non-Toxic | Non-Toxic | 102 | 100 | 0 | 67.7 | Toxic | 1.3 | 43.3 | – | – | – | – | – | – |
| CN1/C(=C\c2cc[n+](C)c3ccccc23)C=Cc2ccccc21.O=C([O-])C(F)(F)F | Toxic | – | 165.3 | 200.8 | 150 | Non-Toxic | Non-Toxic | – | – | – | – | Toxic | – | – | – | – | – | – | – | – |
| CC(C)[n+]1ccc(/C=C2/C=Cc3ccccc3N2C)c2ccccc21.O=C([O-])C(F)(F)F | Toxic | 1066 | 152.8 | 198.3 | 170.3 | Non-Toxic | Non-Toxic | 97.3 | 100 | 3.3 | 89.7 | – | 6.7 | 52.3 | 100 | – | – | – | – | – |
| CCN1/C(=C/c2ccc3cc(I)ccc3[n+]2CC)C=Cc2ccccc21.[I-] | Non-Toxic | 711 | 184.5 | 183 | 167.6 | Non-Toxic | Non-Toxic | 98.3 | 111 | 12.3 | 96 | – | -2.8 | 39.3 | 100 | -3 | 119 | 130 | 52 | 94 |
| CCN1/C(=C/c2ccc3ccccc3[n+]2CC)C=Cc2ccccc21.[I-] | – | 60 | 185.8 | – | 149.3 | Toxic | Non-Toxic | 81.2 | 92.8 | 13.3 | 44.6 | – | 12.6 | 16.6 | 100 | -5 | – | 84 | – | 8 |
| Cc1ccnc2ccccc12 | – | – | – | – | – | – | – | 26.3 | 100 | 0 | 2.7 | – | 3 | 8.3 | – | – | – | – | – | – |
| CCOc1ccccc1OCCN[C@H](C)Cc1ccc(OC)c(S(N)(=O)=O)c1 [TAMSULOSIN] | – | 1.8 | – | – | – | – | – | – | – | – | – | – | – | – | – | – | – | – | – | – |

From ChEMBL document CHEMBL4118073, “Evaluation of the antidepressant therapeutic potential of isocyanine and pseudoisocyanine analogues of the organic cation decynium-22” (Eur J Med Chem, 2017)
